Measurements taken from ChEMBL document CHEMBL1125894, “Dual-action cephalosporins: cephalosporin 3'-quaternary ammonium quinolones” (1991).
In brackets after ≈: the same amount, converted by molar mass.

What was measured:
Citrobacter freundii = assay: In vitro antibacterial activity against Citrobacter freundii BS 16; type: functional
How it was run: (§1)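 Serial 2-fold dilutions in the NCCLS broth microdilution method for aerobic nonfastidious organisms, with an 18-h incubation. The value is reported as the minimum inhibitory concentration (MIC).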

Pseudomonas aeruginosa [1] = assay: In vitro antibacterial activity against Pseudomonas aeruginosa 5712; type: functional; how it was run: as §1
Staphylococcus aureus [2] = assay: In vitro antibacterial activity against Staphylococcus aureus 95(MR); type: functional
How it was run: (§2)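 Staphylococci were tested by the standard agar dilution procedure using serial 2-fold dilutions of agent. The value is reported as the MIC.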

Enterobacter cloacae [3] = assay: In vitro antibacterial activity against Enterobacter cloacae 5699; type: functional; how it was run: as §1
Serratia marcescens [4] = assay: In vitro antibacterial activity against Serratia marcescens SM; type: functional; how it was run: as §1
Klebsiella pneumoniae = assay: In vitro antibacterial activity against Klebsiella pneumoniae A; type: functional; how it was run: as §1
Staphylococcus aureus [5] = assay: In vitro antibacterial activity against Staphylococcus aureus Smith(MS); type: functional; how it was run: as §2
Escherichia coli [6] = assay: In vitro antibacterial activity against Escherichia coli 257; type: functional; how it was run: as §1
Streptococcus pneumoniae [7] = assay: In vitro antibacterial activity against Streptococcus pneumoniae 6301; type: functional
How it was run: (§3)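 Broth macrodilution with serial 2-fold dilutions in cation-supplemented Mueller-Hinton broth containing 10% goat serum. The value is reported as the MIC.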

Enterobacter cloacae [8] = assay: In vitro antibacterial activity against Enterobacter cloacae P99; type: functional; how it was run: as §1
Streptococcus pyogenes [9] = assay: In vitro antibacterial activity against Streptococcus pyogenes 4; type: functional; how it was run: as §3
Escherichia coli [10] = assay: Antibacterial activity against Escherichia coli DC-O; type: functional; how it was run: as §1
[11] = target: T1, Peptidoglycan D,D-transpeptidase MrdA (Escherichia coli K-12) (UniProt P0AD65); assay: Concentration required for 90% inhibition against 66 kDa penicillin-binding protein 2 binding using [14C]-Pen G as the radioligand.
T1 sequence (whole entry): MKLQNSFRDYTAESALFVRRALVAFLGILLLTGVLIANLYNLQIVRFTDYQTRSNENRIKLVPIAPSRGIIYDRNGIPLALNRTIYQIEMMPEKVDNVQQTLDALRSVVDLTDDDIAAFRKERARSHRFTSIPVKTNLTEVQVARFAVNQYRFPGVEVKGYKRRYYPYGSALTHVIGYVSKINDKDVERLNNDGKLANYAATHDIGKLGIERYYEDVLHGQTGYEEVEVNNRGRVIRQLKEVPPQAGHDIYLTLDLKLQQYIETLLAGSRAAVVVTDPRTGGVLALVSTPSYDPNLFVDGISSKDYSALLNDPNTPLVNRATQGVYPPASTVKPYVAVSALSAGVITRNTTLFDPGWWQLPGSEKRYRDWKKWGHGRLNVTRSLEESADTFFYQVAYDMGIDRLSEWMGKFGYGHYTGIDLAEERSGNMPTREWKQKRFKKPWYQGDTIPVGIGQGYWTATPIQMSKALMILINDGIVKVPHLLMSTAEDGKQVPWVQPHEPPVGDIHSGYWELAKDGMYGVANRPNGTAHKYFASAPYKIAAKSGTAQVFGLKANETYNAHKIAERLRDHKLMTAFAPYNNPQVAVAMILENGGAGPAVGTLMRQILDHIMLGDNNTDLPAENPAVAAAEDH
How it was run: (§4)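 Solubilized membranes from sonicated E. coli DC-0 were used. PBP binding was measured as inhibition of [14C]penicillin G binding to each PBP.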

[12] = target: T2, Penicillin-binding protein 1A (Escherichia coli K-12) (UniProt P02918); assay: Concentration required for 90% inhibition against 90 kDa penicillin-binding protein 1a binding using [14C]-Pen G as the radioligand.; how it was run: as §4
T2 sequence (whole entry): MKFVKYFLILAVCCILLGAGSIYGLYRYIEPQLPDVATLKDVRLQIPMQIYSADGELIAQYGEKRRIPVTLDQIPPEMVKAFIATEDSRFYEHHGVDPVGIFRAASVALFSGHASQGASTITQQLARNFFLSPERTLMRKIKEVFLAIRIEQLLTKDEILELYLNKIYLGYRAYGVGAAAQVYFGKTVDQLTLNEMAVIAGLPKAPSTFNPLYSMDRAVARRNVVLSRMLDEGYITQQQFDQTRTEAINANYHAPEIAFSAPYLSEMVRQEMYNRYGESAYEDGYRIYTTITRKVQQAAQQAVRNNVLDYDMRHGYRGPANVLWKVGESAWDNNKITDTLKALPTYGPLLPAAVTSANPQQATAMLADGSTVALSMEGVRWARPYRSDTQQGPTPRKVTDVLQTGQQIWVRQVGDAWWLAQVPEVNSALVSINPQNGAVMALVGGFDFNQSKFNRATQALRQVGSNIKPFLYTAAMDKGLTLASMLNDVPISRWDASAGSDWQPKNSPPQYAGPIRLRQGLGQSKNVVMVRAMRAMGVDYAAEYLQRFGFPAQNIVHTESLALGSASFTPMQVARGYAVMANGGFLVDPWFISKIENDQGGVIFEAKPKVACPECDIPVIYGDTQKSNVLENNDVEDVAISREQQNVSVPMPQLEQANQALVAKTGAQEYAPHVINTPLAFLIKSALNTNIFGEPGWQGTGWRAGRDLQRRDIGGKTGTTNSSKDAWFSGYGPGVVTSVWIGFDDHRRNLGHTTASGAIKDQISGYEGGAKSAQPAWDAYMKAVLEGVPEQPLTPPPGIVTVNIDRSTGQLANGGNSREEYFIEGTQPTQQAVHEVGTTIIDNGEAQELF

Escherichia coli [13] = assay: Concentration required for 90% inhibition against 60 kDa penicillin-binding protein 3 binding using [14C]-Pen G as the radioligand.; how it was run: as §4
[14] = target: T3, Penicillin-binding protein 1B (Escherichia coli K-12) (UniProt P02919); assay: Concentration required for 90% inhibition against 90 kDa penicillin-binding protein 1b binding using [14C]-Pen G as the radioligand.; how it was run: as §4
T3 sequence (whole entry): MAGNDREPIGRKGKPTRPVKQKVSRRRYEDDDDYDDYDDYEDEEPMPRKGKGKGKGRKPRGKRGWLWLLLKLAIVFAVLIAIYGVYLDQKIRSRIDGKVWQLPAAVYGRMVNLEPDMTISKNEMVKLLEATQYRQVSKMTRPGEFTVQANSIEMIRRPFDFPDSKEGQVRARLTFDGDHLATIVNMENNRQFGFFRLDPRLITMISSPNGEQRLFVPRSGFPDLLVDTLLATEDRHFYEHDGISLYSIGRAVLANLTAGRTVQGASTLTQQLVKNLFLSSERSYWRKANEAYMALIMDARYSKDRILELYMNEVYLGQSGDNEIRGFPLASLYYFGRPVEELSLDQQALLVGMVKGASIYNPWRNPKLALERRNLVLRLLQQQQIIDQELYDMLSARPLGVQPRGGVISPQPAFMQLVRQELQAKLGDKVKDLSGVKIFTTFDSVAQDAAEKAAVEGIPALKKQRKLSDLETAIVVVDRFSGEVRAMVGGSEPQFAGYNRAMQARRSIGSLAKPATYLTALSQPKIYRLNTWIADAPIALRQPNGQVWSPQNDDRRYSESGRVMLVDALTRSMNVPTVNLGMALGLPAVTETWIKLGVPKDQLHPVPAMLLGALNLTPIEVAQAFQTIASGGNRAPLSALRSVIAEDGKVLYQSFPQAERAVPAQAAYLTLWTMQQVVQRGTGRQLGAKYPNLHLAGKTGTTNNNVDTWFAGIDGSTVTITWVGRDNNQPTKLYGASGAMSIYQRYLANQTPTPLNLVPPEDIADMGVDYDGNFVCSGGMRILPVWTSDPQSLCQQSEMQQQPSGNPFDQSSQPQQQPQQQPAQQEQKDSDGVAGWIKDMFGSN

Serratia marcescens [15] = assay: In vivo activity in murine against Serratia marcescens SM infection after sc administration.; type: functional
How it was run: (§5)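 Mouse protection test in CD1 Swiss albino mice (18–20 g). Mice were infected intraperitoneally with 0.5 mL of a diluted bacterial suspension, then treated within 5 min with one 1.0 mL subcutaneous dose at the dorsal base of the neck. Doses ranged from 0.05 to 250 mg/kg, with six mice per group. ED50 was calculated by the Reed–Muench method.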

Escherichia coli [16] = assay: In vivo activity in murine against Escherichia coli 257 infection after sc administration.; type: functional; settings: Escherichia coli, sc; read-out: ED50; how it was run: as §5
Pseudomonas aeruginosa [17] = assay: In vivo activity in murine against Pseudomonas aeruginosa 5712 infection after sc administration.; type: functional; settings: Pseudomonas aeruginosa, sc; read-out: ED50
How it was run: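 Mouse protection test in CD1 Swiss albino mice (18–20 g) infected intraperitoneally with 0.5 mL of diluted P. aeruginosa suspension. Mice received 1.0 mL subcutaneously at the neck base within 5 min of infection and a second treatment 3 h after infection. Doses ranged from 0.05 to 250 mg/kg, with six mice per group. ED50 was calculated by the Reed–Muench method.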

Streptococcus pyogenes [18] = assay: In vivo activity in murine against Streptococcus pyogenes 4 infection after sc administration.; type: functional; how it was run: as §5
Streptococcus pneumoniae [19] = assay: In vivo activity in murine against Streptococcus pneumoniae 6301 infection after sc administration.; type: functional; how it was run: as §5

MIC (Citrobacter freundii) [µg/mL]	MIC (Pseudomonas aeruginosa [1]) [µg/mL]	MIC (Staphylococcus aureus [2]) [µg/mL]	MIC (Enterobacter cloacae [3]) [µg/mL]	MIC (Serratia marcescens [4]) [µg/mL]	MIC (Klebsiella pneumoniae) [µg/mL]	MIC (Staphylococcus aureus [5]) [µg/mL]	MIC (Escherichia coli [6]) [µg/mL]	MIC (Streptococcus pneumoniae [7]) [µg/mL]	MIC (Enterobacter cloacae [8]) [µg/mL]	MIC (Streptococcus pyogenes [9]) [µg/mL]	SMILES	MIC (Escherichia coli [10]) [µg/mL]	Concentration [11] [µg/mL]	Concentration [12] [µg/mL]	Concentration (Escherichia coli [13]) [µg/mL]	Concentration [14] [µg/mL]	further results
16 (≈ 26.2 µM)	128 (≈ 210 µM)	1 (≈ 1.64 µM)	4 (≈ 6.56 µM)	8 (≈ 13.1 µM)	2 (≈ 3.28 µM)	4 (≈ 6.56 µM)	2 (≈ 3.28 µM)	16 (≈ 26.2 µM)	0.5 (≈ 0.82 µM)	8 (≈ 13.1 µM)	C[N+]1(CC2=C(C(=O)[O-])N3C(=O)[C@@H](NC=O)[C@H]3SC2)CCN(c2c(F)cc3c(=O)c(C(=O)O)cn(CCF)c3c2F)CC1						
2 (≈ 2.79 µM)	32 (≈ 44.7 µM)	1 (≈ 1.4 µM)	0.5 (≈ 0.699 µM)	2 (≈ 2.79 µM)	0.5 (≈ 0.699 µM)	0.5 (≈ 0.699 µM)	0.5 (≈ 0.699 µM)	0.25 (≈ 0.349 µM)	0.5 (≈ 0.699 µM)	0.063 (≈ 0.088 µM)	C[N+]1(CC2=C(C(=O)[O-])N3C(=O)[C@@H](NC(=O)COc4ccccc4)[C@H]3SC2)CCN(c2c(F)cc3c(=O)c(C(=O)O)cn(CCF)c3c2F)CC1	8 (≈ 11.2 µM)	> 100	10	2	100	
4 (≈ 5.49 µM)	64 (≈ 87.8 µM)	4 (≈ 5.49 µM)	1 (≈ 1.37 µM)	1 (≈ 1.37 µM)	1 (≈ 1.37 µM)	2 (≈ 2.74 µM)	0.5 (≈ 0.686 µM)	0.063 (≈ 0.0864 µM)	1 (≈ 1.37 µM)	0.125 (≈ 0.172 µM)	CCn1cc(C(=O)O)c(=O)c2cc(F)c(N3CC[N+](C)(CC4=C(C(=O)[O-])N5C(=O)[C@@H](NC(=O)/C(=N\OC)c6csc(N)n6)[C@H]5SC4)CC3)cc21						

SMILES	MIC (Citrobacter freundii) [µg/mL]	MIC (Pseudomonas aeruginosa [1]) [µg/mL]	MIC (Staphylococcus aureus [2]) [µg/mL]	MIC (Enterobacter cloacae [3]) [µg/mL]	MIC (Serratia marcescens [4]) [µg/mL]	MIC (Klebsiella pneumoniae) [µg/mL]	MIC (Staphylococcus aureus [5]) [µg/mL]	MIC (Escherichia coli [6]) [µg/mL]	MIC (Streptococcus pneumoniae [7]) [µg/mL]	MIC (Enterobacter cloacae [8]) [µg/mL]	MIC (Streptococcus pyogenes [9]) [µg/mL]	MIC (Escherichia coli [10]) [µg/mL]	Concentration [11] [µg/mL]	Concentration [12] [µg/mL]	Concentration (Escherichia coli [13]) [µg/mL]	Concentration [14] [µg/mL]	further results
CO/N=C(\C(=O)N[C@@H]1C(=O)N2C(C(=O)O)=C(COC(C)=O)CS[C@H]12)c1csc(N)n1 [CEFOTAXIME]	128 (≈ 281 µM)	64 (≈ 141 µM)	128 (≈ 281 µM)	0.125 (≈ 0.274 µM)	0.25 (≈ 0.549 µM)	0.031 (≈ 0.0681 µM)	1 (≈ 2.2 µM)	0.031 (≈ 0.0681 µM)	0.016 (≈ 0.0351 µM)	64 (≈ 141 µM)	< 0.008	0.06 (≈ 0.132 µM)	100	0.1	0.1	0.5	ED50 (Serratia marcescens [15]): > 50 mg/kg; ED50 (Escherichia coli [16]): 0.37 mg/kg; ED50 (Pseudomonas aeruginosa [17]): > 250 mg/kg; ED50 (Streptococcus pyogenes [18]): 7 mg/kg; ED50 (Streptococcus pneumoniae [19]): 90 mg/kg
